IDE inh = cellular human IDE inhibition. P14735. 320,000 tested, 0.41% active. inhibition, % at 5.59 µM. HEK cells, FAbetaB cleavage, fluorescence polarization;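 active = percent inhibition above the average of all tested compounds plus 3 SD, set per screening campaign, cut at about 16% in these data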;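 note: IDE supplied by intact live HEK cells; FP after avidin binding of uncleaved biotin substrate so inhibition keeps polarization high; 0% = DMSO wells and 100% = 60 µM reference IDE inhibitor Ii1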
CSN inh = blocks human CSN-mediated cullin deneddylation; Q92905; Purified CSN, SCF-Nedd8-OG deneddylation, fluorescence polarization; inhibition, % at 12.5 µM; 360,000 tested, 0.38% active;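 active = pattern-corrected inhibition above about 35%, with an unprinted fluorescence ratio check between 0.5 and 1.5, limit read from the data, passing the limit was not always enough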;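 note: 0% = enzyme with substrate and 100% = substrate without enzyme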
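Material: purified human Csn5 enzyme expressed in HEK293T cells / Medium: Tris buffer pH 7.5, NaCl, DTT, Tween-20, trehalose, ovalbumin / Compound dosing: 12.5 µM single point / Schedule: 90 min incubation of compound, enzyme and substrate at room temperature / Signal: fluorescence polarization of the substrate / Control set: no-enzyme wells high, enzyme-with-substrate wells low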
IDE act = IDE (human) activation, cell-based; 340,000 tested, 0.073% active; AID 493087; HEK cells, FAbeta-B cleavage, fluorescence polarization; 0% vehicle, 100% cell-free pure enzyme wells; activation, % at 5.96 µM; P14735;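 active = activation above the mean of all tested compounds plus 3 SD, set per screening campaign, cut at about 17% in these data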
TPT1 inhibitor = blocks Candida albicans tRNA 2'-phosphotransferase. recombinant caTPT1, FP RNA substrate dephosphorylation. 300,000 tested, 0.81% active. inhibition, % at 5 µM. AID 1962;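 active = inhibition above the mean of all tested compounds plus 3 SD, set per screening campaign, cut at about 24% in these data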;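 note: plate controls were DMSO alone for no effect and ferristatin control at 100 nM for full effect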
HNF4A DNA FP = change in binding of human HNF4 alpha to DNA. activity change, % at 10 µM. 360,000 tested, 0.3% active. HNF4a-FITC DNA binding, fluorescence polarization, 1 h; in the data active = activity change above about 30%, passing the limit was not always enough
Target sequence (P41235 whole entry, looked up): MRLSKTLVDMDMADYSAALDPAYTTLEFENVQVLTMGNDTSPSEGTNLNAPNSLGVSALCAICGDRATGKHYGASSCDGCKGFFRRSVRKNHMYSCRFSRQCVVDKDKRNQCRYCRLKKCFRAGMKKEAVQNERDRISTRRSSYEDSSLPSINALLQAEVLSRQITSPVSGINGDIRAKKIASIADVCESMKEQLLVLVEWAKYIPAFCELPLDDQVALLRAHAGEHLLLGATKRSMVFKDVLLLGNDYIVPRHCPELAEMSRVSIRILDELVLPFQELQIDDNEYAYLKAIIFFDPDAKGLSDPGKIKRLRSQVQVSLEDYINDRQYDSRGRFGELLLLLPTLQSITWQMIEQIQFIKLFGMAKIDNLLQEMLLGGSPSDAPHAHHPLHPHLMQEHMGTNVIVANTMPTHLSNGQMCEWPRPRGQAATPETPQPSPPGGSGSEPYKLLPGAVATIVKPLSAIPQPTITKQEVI
TPT1 inh confirm = confirmation of Candida albicans TPT1 inhibitors. shares compounds with TPT1 inhibitor. recombinant caTPT1, fluorescence polarization, RNase T1 coupled. inhibition, % at 5 µM. 2,400 tested, 74% active;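 active = inhibition above the primary screen limit, the mean inhibition of all tested compounds plus 3 SD, cut at about 25% in these data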
RNase T1 counter = RNase T1 inhibition in TPT1 counter-screen; 2,400 tested, 83% active; shares compounds with TPT1 inhibitor; AID 2153; RNase T1 cleavage, fluorescence polarization, 1536-well; inhibition, % at 5 µM;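 active = inhibition above the solvent-only control well mean plus 3 SD, limit set per screening run, cut at about 23% in these data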;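 note: plate controls were DMSO wells with enzyme for no effect and wells without RNase T1 for full effect; inhibitors block cleavage so intact labeled substrate keeps polarization high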
Target sequence (P00651 whole entry, looked up): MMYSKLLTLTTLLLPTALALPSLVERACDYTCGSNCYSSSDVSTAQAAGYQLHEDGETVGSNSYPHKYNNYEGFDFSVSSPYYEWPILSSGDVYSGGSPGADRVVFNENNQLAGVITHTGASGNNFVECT
Numbers without * were called inactive. Sampled rows, rich in hits. Any-hit rate of the full collection: about 1.4%.

How did Cc1ccc(C(=O)O)cc1N1C(=O)c2cccc3c([N+](=O)[O-])ccc(c23)C1=O do in these assays?
IDE inh: 6; CSN inh: 13; IDE act: 1; TPT1 inhibitor: -12; HNF4A DNA FP: -33

How did c1ccc(C2Oc3ccccc3C3CC(c4cccs4)=NN32)cc1 (stereo not drawn) do in these assays?
IDE inh: 6; CSN inh: 15; IDE act: 2; TPT1 inhibitor: 49*; HNF4A DNA FP: 20; TPT1 inh confirm: 57*; RNase T1 counter: 69*

How did CCCc1nc2ccc(Cl)cn2c1Cc1ccsc1 do in these assays?
CSN inh: -17; HNF4A DNA FP: -13

Results for COC(=O)C[C@@H]1CC[C@H](NC(=O)Nc2ccc(OC)cc2)[C@@H](CO)O1 ?
CSN inh: -5; HNF4A DNA FP: 3

How did COc1ccccc1NC(=O)c1sc2nc(-c3ccco3)ccc2c1N do in these assays?
IDE inh: 5; CSN inh: 17; IDE act: -10; TPT1 inhibitor: 28*; HNF4A DNA FP: 21; TPT1 inh confirm: 19; RNase T1 counter: 27*

Results for O=C1/C(=C/c2cccs2)COc2ccccc21 ?
IDE inh: 3; CSN inh: 7; IDE act: -1; TPT1 inhibitor: -3; HNF4A DNA FP: 2

How did COc1cccc(C2C=C(Nc3ccccc3)C(=O)N2c2ccccc2)c1 (stereo not drawn) do in these assays?
IDE inh: 14; CSN inh: -3; IDE act: -3; TPT1 inhibitor: 3; HNF4A DNA FP: -3

What do the screens show for `COc1ccc(-n2c(O)c(/C=N/NS(=O)(=O)c3ccc(C)cc3)c3ccccc3c2=O)cc1OC`?
IDE inh: 5; CSN inh: 117; IDE act: -32; TPT1 inhibitor: 109*; HNF4A DNA FP: 86*; TPT1 inh confirm: 70*; RNase T1 counter: 86*

Results for Cn1ccnc1SCC(=O)c1cc2ccccc2o1 ?
IDE inh: 11; CSN inh: 5; IDE act: -3; TPT1 inhibitor: 61*; HNF4A DNA FP: 15; TPT1 inh confirm: 29*; RNase T1 counter: 41*

Results for Cc1cc(C=C2C(=O)c3ccccc3C2=O)c(C)n1-c1ccccc1 ?
IDE inh: -1; CSN inh: 6; IDE act: -9; TPT1 inhibitor: 20; HNF4A DNA FP: -35

How did O=C(O)c1cc(-c2ccco2)nn1-c1cccc(Cl)c1 do in these assays?
IDE inh: 9; CSN inh: 26; IDE act: 3; TPT1 inhibitor: 29*; HNF4A DNA FP: -41; TPT1 inh confirm: 25*; RNase T1 counter: 32*

Results for CC/C(C)=N\N=C\c1c(O)n(CC)c2cc(C3=NNC(=O)CC3)ccc12 ?
IDE inh: 0; CSN inh: 12; IDE act: 3; TPT1 inhibitor: 51*; HNF4A DNA FP: 11; TPT1 inh confirm: 35*; RNase T1 counter: 47*

How did COc1ccc(CN=CC2=C(O)CNC2=O)cc1 do in these assays?
IDE inh: -1; CSN inh: -10; IDE act: -11; TPT1 inhibitor: -1; HNF4A DNA FP: -1

Results for Cc1ccc2nc(N3CCN(C)CC3)c(C#N)cc2c1 ?
IDE inh: -1; CSN inh: -2; IDE act: -1; TPT1 inhibitor: -1; HNF4A DNA FP: -3

What do the screens show for `O=C(Nc1ccccc1C(F)(F)F)c1ccc2nccnc2c1`?
IDE inh: 3; CSN inh: 2; IDE act: 2; TPT1 inhibitor: 39*; HNF4A DNA FP: 7; TPT1 inh confirm: 7; RNase T1 counter: 11

What do the screens show for `COc1ccc(S(=O)(=O)Nc2ccc3c(c2)OCO3)cc1`?
IDE inh: 10; CSN inh: 3; IDE act: 3; TPT1 inhibitor: 1; HNF4A DNA FP: -3

How did CCCCCCCCN1C(=O)[C@H](CC(=O)NCC2CCCCC2)C[C@@]2(C(=O)OCC)CCC=C12 do in these assays?
CSN inh: -5; HNF4A DNA FP: -3

How did N#Cc1ccc(-c2cccnc2)nc1SCC(=O)Nc1sc2c(c1C#N)CCC2 do in these assays?
IDE inh: 9; CSN inh: 9; IDE act: -14; TPT1 inhibitor: 46*; HNF4A DNA FP: 5; TPT1 inh confirm: 18; RNase T1 counter: 29*

What do the screens show for `O=c1/c(=C/c2ccc(O)cc2)sc2nc3cc(Br)cnc3n12`?
IDE inh: 1; TPT1 inhibitor: 3

How did O=C(COc1cccc(F)c1)Nc1nc(-c2ccncc2)cs1 do in these assays?
IDE inh: 3; CSN inh: 6; IDE act: 2; HNF4A DNA FP: 2

What do the screens show for `CN1CCc2c(sc(/N=C/c3c[nH]c4ccccc34)c2C#N)C1`?
IDE inh: 2; CSN inh: 70; TPT1 inhibitor: 44*; HNF4A DNA FP: 77; TPT1 inh confirm: 43*; RNase T1 counter: 53*

How did COc1ccc(C(=O)c2sc3nc(C)cc(-c4cccs4)c3c2N)cc1OC do in these assays?
IDE inh: 10; CSN inh: 20; IDE act: -10; TPT1 inhibitor: 73*; HNF4A DNA FP: 36; TPT1 inh confirm: 73*; RNase T1 counter: 78*

Results for O=C(CCCN1C(=O)/C(=C/c2ccccc2Cl)SC1=S)NNC(=O)c1ccc(Cl)cc1 ?
IDE inh: -2; CSN inh: 4; IDE act: 2; TPT1 inhibitor: 2; HNF4A DNA FP: 15

What do the screens show for `Nc1c(C(=O)N/N=C/c2ccc(F)cc2)oc2nc(-c3ccccc3)cc(-c3ccco3)c12`?
IDE inh: 0; CSN inh: 10; IDE act: 7; TPT1 inhibitor: 34*; HNF4A DNA FP: 33; TPT1 inh confirm: 109*; RNase T1 counter: 112*

Results for CC(C)(C)c1cnnn1-c1ccc(/C=N/Nc2ccc([N+](=O)[O-])cc2)cc1 ?
IDE inh: 1; CSN inh: 1; IDE act: -3; TPT1 inhibitor: 26*; HNF4A DNA FP: 12; TPT1 inh confirm: 40*; RNase T1 counter: 53*

What do the screens show for `CC1=C(C(=O)c2ccccc2)C(c2ccc(N3CCOCC3)cc2)NC(=O)N1` (stereo not drawn)?
IDE inh: 1; CSN inh: 24; IDE act: 2; TPT1 inhibitor: 28*; HNF4A DNA FP: 17; TPT1 inh confirm: 39*; RNase T1 counter: 51*

Assay outcomes (PubChem)
